Assay outcomes from PubChem.
TAAR1 ag – agonists of human TAAR1. 360,000 tested, 0.99% active. CHO RD-HGA16 TAAR1, Fluo-8 calcium fluorescence; vehicle wells 0%, saturating PEA agonist 100%. AID 624467. activation, % at 3 µM. Q96RJ0;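 active = activation above the mean activation of all test compounds in the run plus 3 SD, cut at about 38% in these data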
Target sequence (Q96RJ0 whole entry, looked up): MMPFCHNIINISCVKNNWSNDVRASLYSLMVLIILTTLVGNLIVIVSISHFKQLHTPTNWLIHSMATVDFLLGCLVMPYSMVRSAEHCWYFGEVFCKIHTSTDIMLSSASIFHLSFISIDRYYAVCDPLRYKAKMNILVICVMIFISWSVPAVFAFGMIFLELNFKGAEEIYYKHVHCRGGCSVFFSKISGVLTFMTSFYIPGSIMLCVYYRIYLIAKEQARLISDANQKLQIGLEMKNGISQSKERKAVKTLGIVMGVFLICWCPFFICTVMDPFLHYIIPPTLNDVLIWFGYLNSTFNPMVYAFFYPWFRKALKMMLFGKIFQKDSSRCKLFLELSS
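Repeats: no replicates (n 1) | Material: CHO-derived RD-HGA16 cells with stable Gα16 and human TAAR1 | Technique: Kinetic Fluo-8 calcium fluorescence | Schedule: 17-24 h seeding, 75 min 37 °C dye, 30 min RT | Evaluation: % activation from peak over basal fluorescence ratio, DMSO-to-PEA scaled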
TAAR1 antagonist – human TAAR1 antagonism; Q96RJ0; CHO RD-HGA16 TAAR1, Fluo-8 calcium fluorescence, antagonist; inhibition, % at 3 µM; 360,000 tested, 1.5% active; AID 624466;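 active = inhibition above a per-plate cutoff, the mean inhibition of test compounds on that plate plus 3 SD, cut at about 49% in these data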;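 note: 0% = DMSO plus EC80 beta-PEA response and 100% = DMSO alone without agonist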
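System: CHO RD-HGA16 cells bearing hTAAR1. Reagent: EC80 β-phenethylamine stimulus. Schedule: seeding 17-24 h prior, 75-min 37 °C, 30-min RT dye loading. Signal: Fluo-8 intracellular calcium dye fluorescence, real-time kinetic reads. Read-out: % inhibition from peak post-agonist over basal fluorescence ratio. Benchmarks: vehicle wells and EC80 agonist wells. Replicates: n of 1.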
V1R ag counter – activates human V1a receptor in oxytocin agonist counter-screen; P37288; CHO-V1R cells, Fluo-8 calcium fluorescence, agonist mode; 0% DMSO, 100% 3 nM vasopressin; activation, % at 3 µM; 320,000 tested, 0.25% active; AID 2797;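 active = activation above the mean activation of all tested compounds plus 3 SD, per screening run, cut at about 20% in these data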;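 note: signal is peak over basal fluorescence ratio across a 100 second FLIPR read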
OXTR potentiator – potentiates the human oxytocin receptor response; CHO-OTR cells, Fluo-8 calcium fluorescence, potentiator mode; 0% = oxytocin EC15, 100% = EC100; activation, % at 3 µM; 320,000 tested, 0.061% active;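 active = activation above that plate's cutoff, the mean activation of tested compounds plus 3 SD, cut at about 6.6% in these data, passing the limit was not always enough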;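 note: 100% uses oxytocin at 75 nM as the full agonist control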
Target sequence (P30559 whole entry, looked up): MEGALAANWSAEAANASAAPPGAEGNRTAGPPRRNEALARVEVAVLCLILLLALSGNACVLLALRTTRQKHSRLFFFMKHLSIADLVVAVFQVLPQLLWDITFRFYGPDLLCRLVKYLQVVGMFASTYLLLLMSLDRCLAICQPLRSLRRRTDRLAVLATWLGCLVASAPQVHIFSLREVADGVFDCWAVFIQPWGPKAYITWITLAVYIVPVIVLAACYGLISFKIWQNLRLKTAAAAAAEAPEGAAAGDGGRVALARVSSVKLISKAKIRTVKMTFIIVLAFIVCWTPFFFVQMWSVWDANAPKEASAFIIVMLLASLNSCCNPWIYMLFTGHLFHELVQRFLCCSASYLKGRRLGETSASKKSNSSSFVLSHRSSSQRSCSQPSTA
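Assay system: CHO-OTR cells, human receptor / Also added: oxytocin at about EC15, sub-maximal agonist stimulus / Dosing: single dose, 3.0 µM nominal final compound concentration / Incubation: 6 min pre-incubation, 100 s read / Technique: Fluo-8 calcium dye fluorescence / Read-out: % activation vs EC15 and EC100 oxytocin / Benchmarks: EC15 oxytocin low, 75 nM oxytocin high / Replicates: singlicate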
OXTR ag – agonists of human oxytocin receptor; P30559; activation, % at 3 µM; 320,000 tested, 0.32% active; AID 2435; CHO-OTR cells, Fluo-8 calcium fluorescence; normalized: DMSO 0%, oxytocin 100%;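 active = activation above the mean of all tested compounds plus 3 SD, cutoff set per screening run, cut at about 20% in these data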;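 note: peak over basal fluorescence ratio from a 100 s FLIPR kinetic read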
TAAR1 nonsel count – nonselective antagonist in TAAR1 antagonist counter-screen; shares compounds with TAAR1 antagonist; 2,400 tested, 77% active; inhibition, % at 3 µM; counterscreen cell line, calcium fluorescence, antagonist mode; in the data active = inhibition above about 22%;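 note: CHO-Ga16 host cells stimulated with ATP at an EC80 level; 0% = agonist EC80 plus vehicle and 100% = vehicle without agonist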
TAAR1 antag conf – human TAAR1 antagonism, confirmed; shares compounds with TAAR1 antagonist; TAAR1-expressing cells, fluorescence antagonist read-out; inhibition, % at 3 µM; 2,400 tested, 40% active; AID 651785; in the data active = inhibition above about 49%;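 note: CHO-Ga16 host cells challenged with agonist PEA near its EC80; 0% = agonist at EC80 plus vehicle and 100% = vehicle with no agonist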
Ga16 ag counter – nonselective Ga16 agonist in TAAR1 antagonist counter-screen. 2,400 tested, 18% active. Ga16-expressing cells, calcium fluorescence, agonist counterscreen. activation, % at 3 µM. shares compounds with TAAR1 antagonist. AID 651953; in the data active = activation above about 12%;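 note: 0% = vehicle wells and 100% = saturating stimulus response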
TAAR1 ag count – TAAR1 agonism, antagonist counter-screen. shares compounds with TAAR1 antagonist. hTAAR1 cell line, fluorescence activation, agonist mode. activation, % at 3 µM. 2,400 tested, 2% active. AID 651955; in the data active = activation above about 37%;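 note: CHO cells stably expressing TAAR1 with calcium dye readout; 0% = DMSO vehicle and 100% = full agonist response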
Starred values were filed as active, the others as inactive; . = not tested or not shown; ! = repeats disagree. Shown are actives, neighbours in structure and some others; about 2.3% of the full set was active somewhere.

SMILES	TAAR1 ag	TAAR1 antagonist	V1R ag counter	OXTR potentiator	OXTR ag	TAAR1 nonsel count	TAAR1 antag conf	Ga16 ag counter	TAAR1 ag count
COC(=O)c1ccccc1NC(=S)N(Cc1ccc2c(c1)OCO2)Cc1cc2cc(OC)ccc2[nH]c1=O	3	53*	1	-1	1	15	27	6	9
Cc1cccc(C(=O)Oc2ccc(/C=N/NC(=O)c3ccccc3O)cc2)c1	7	68*	7	-11	7	49*	58*	8	4
O=C(Cn1cnc([N+](=O)[O-])c1)NCc1ccc(F)cc1	2	-2	1	-8	1	.	.	.	.
COc1cc(C(=O)NCCc2c[nH]c3ccccc23)ccc1OCc1c(C)noc1C	16	63*	2	-14	4	31*	48	10	8
COCCOC(=O)C1=C(C)N(Cc2ccccc2)C(=O)NC1c1ccc(OC)cc1 (centres undefined)	4	1	0	-16	-1	.	.	.	.
COc1ccc(NC(=O)CNC(=O)C23CC4CC(CC(C4)C2)C3)c(OC)c1	2	-12	1	-10	0	.	.	.	.
COc1ccc(N2CCN(C(=O)c3cc(=O)[nH]c4ccccc34)CC2)cc1	13	13	1	-3	1	.	.	.	.
Cc1ccc(S(=O)(=O)N(C)c2ccc(OC(=O)CN3C(=O)NC4(CCCC4)C3=O)cc2)cc1C	13	82*	8	-15	2	40*	51*	12*	8
CCOc1cc(/C=C/C(=O)NCCc2ccc(S(N)(=O)=O)cc2)ccc1OCC(C)C	6	76*	0	-2	0	25*	39	5	1
Cc1cc(C)c(NC(=O)CCn2nnc3ccccc32)c(C)c1	7	-6	1	3	-1	.	.	.	.
Cc1nn(CC(=O)OCC(=O)NC(C)c2ccccc2)c(C)c1[N+](=O)[O-] (centres undefined)	8	-4	1	9	0	.	.	.	.
N#Cc1cc(NC(=O)c2ccc(Cl)cc2)ccc1Sc1ccccc1	6	73*	.	.	.	35*	48	9	2
Cc1csc(=O)n1CC(=O)OCC(=O)Nc1cc(S(=O)(=O)N2CCOCC2)ccc1Cl	4	-6	0	-12	1	.	.	.	.
COCC1CN(CCc2ccc(F)cc2)S(=O)(=O)c2c(OCCN3C(=O)[C@@H]4[C@H](C3=O)[C@@H]3C=C[C@H]4C3)cccc2O1 (some centres undefined)	18	63*	.	.	.	36*	58*	9	12
Cc1cccc(NC(=O)C2CCN(S(=O)(=O)c3c(C)nn(C)c3C)CC2)n1	1	-9	7	-4	1	.	.	.	.
Cc1cc(C(=O)NCc2cc(F)cc3c2OCOC3)nn1C	1	-20	1	-12	-1	.	.	.	.
COc1ccc(S(=O)(=O)N2CCN(c3nc(-c4cccnc4)nc4ccccc34)CC2)cc1	4	37	3	-4	0	.	.	.	.
COc1ccc(NC(=O)c2nnn(CC(=O)Nc3ccccc3OC)c2N)c(OC)c1	7	-14	1	2	-1	.	.	.	.
CN(Cc1ccc(Cl)cc1)C(=O)CNC(=O)C12CC3CC(CC(C3)C1)C2	7	5	0	-7	-1	.	.	.	.
c1cc(-c2cc3nc(NC4CCCCC4)ccn3n2)ccc1OCCN1CCOCC1	16	61*	.	.	.	24*	42	11	18
CC(C)(C)OC(=O)C[C@@H]1C/C=C\C[C@H](CC(=O)N(CCO)Cc2ccccc2)C(=O)NC[C@@H](c2ccccc2)OC1=O	7	12	-1	-3	-2	.	.	.	.
O=C(Nc1cccnc1)c1cc(-c2cccc(Br)c2)nc2ccccc12	2	65*	2	-10	1	27*	47	5	5
COc1ccccc1N1CCN(C(=O)CCc2nnc3ccc(N4CCC(C)CC4)nn23)CC1	7	53*	-2	-15	-3	22*	43	8	10
COc1ccc(C(=O)NC(C)c2ccc(-n3ccnc3)cc2)c(OC)c1 (centres undefined)	1	-26	2	-4	-1	.	.	.	.
CN(C)S(=O)(=O)c1ccc(C(=O)Nc2nc(-c3cccs3)cs2)cc1	8	54*	10	-9	9	33*	37	12*	9
SMILES	TAAR1 ag	TAAR1 antagonist	V1R ag counter	OXTR potentiator	OXTR ag	TAAR1 nonsel count	TAAR1 antag conf	Ga16 ag counter	TAAR1 ag count
NC(=O)c1ccsc1NC(=O)COC(=O)/C=C/c1ccccc1	18	79*	11	-18	16	41*	74*	17*	36
O=C1/C(=C/Nc2cccc([N+](=O)[O-])c2)CCc2ccccc21	0	51*	0	-9	-2	13	24	1	-5
CC(C)CC(=O)N/C(N)=N/c1nc2ccccc2o1	6	-19	3	-6	-3	.	.	.	.
Cc1ccc(CNC(=S)Nc2cc(C)ccc2OC(F)F)cc1	9	10	0	1	-1	.	.	.	.
O=C(Nc1ccc(CN2CCOCC2)cc1)c1cccc(-c2cc3ccccc3oc2=O)c1	15	64*	2	-6	0	27*	47	9	6
Cc1cccc(NC(=O)Cn2nnc(-c3cccs3)n2)c1C	14	66*	1	0	1	20	46	4	7
O=C1C2C3CCC(C3NCc3ccccc3)C2C(=O)N1Cc1ccccc1 (centres undefined)	6	55*	0	0	-2	20	34	6	9
COc1cc2c(cc1OC)C1=C(C#N)CN(C3CCCCC3)CN1CC2	8	53*	2	-6	3	23*	34	10	7
CN1CCN(c2ncnc3c2ncn3[C@H]2CN(Cc3ccc4c(c3)OCO4)C[C@@H](CO)O2)CC1	4	0	.	.	.	.	.	.	.
CCCNC(=O)C1(C)CCCN(Cc2ccsc2)C1 (centres undefined)	2	-13	.	.	.	.	.	.	.
O=C(CCCSCCCC(=O)NN=Cc1ccccc1)NN=Cc1ccccc1	22	66*	.	.	.	43*	56*	10	44*
CCCCNc1c(-c2cccc(-c3cc(C(C)=O)cs3)c2)nc2cc(C)ccn12	14	78*	0	-10	-2	31*	53*	11	10
COCCOC(=O)c1c(C)oc2ccc(OC(=O)c3c(OC)cccc3OC)cc12	10	51*	2	-16	0	32*	43	6	5
COc1ccc(N(CC(=O)N2CCN(c3cc(C)ccc3C)CC2)S(=O)(=O)c2c(C)noc2C)cc1	-1	-16	0	-1	1	.	.	.	.
